Format in all cases: ADME
Data set [1] addresses T1, Solute carrier family 15 member 1 (Rattus norvegicus, UniProt P51574).
T1 sequence (P51574 whole entry): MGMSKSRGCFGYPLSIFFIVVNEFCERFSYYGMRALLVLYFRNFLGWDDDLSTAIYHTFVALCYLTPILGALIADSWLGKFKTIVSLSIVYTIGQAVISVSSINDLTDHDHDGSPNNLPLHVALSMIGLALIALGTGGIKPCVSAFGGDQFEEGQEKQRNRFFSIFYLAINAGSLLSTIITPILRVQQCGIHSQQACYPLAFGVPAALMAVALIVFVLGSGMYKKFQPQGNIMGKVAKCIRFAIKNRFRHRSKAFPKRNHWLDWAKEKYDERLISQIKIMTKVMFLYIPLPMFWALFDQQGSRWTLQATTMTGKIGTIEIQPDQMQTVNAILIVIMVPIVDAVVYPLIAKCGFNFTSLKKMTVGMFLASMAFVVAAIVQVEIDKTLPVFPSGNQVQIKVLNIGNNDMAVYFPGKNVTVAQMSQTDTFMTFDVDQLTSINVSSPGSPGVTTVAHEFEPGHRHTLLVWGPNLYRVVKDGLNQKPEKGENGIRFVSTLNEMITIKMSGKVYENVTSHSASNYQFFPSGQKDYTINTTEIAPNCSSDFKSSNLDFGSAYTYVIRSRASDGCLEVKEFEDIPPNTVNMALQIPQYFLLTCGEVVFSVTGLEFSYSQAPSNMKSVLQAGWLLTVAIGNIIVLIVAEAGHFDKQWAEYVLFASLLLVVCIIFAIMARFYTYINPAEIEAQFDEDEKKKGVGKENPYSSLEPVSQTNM
In words: Drug uptake in Pichia pastoris GS115 expressing rat recombinant PEPT1 at 5 uM after 30s by dual-channel liquid scintillation counting analysis in presence of cephapirin relative to control. The note with it: 0.5 min. The procedure, abridged: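 Rat PEPT1 (pPIC3.5K-rPept1) in GS115 His+Mut+ transformant, methanol-induced 20-24 hr in BMMY at 30°C, washed into 100 mM potassium phosphate pH 6.5. [3H]GlySar final 5.0 µM with inhibitor at 10 mM, 30 sec at 24°C. Counts taken by liquid scintillation after 24 hr standing. Values are vector-subtracted and given as % of buffer control. Mean ± SE, n=3.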

In data set [2] the target is T1, Solute carrier family 15 member 1. In words: Drug uptake in Pichia pastoris GS115 expressing rat recombinant PEPT1 at 5 uM after 30s by dual-channel liquid scintillation counting analysis in presence of SITS relative to control. The note with it: in vivo, 0.5 min. The procedure, abridged:
(§1)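 [3H]GlySar 5.0 µM final, 30-s uptake at 24°C in 100 mM potassium phosphate pH 6.5, with or without a potential inhibitor at 10 mM. Cells are methanol-induced transformants. Values are vector-subtracted and expressed as percent of buffer control. Mean ± SE (n=3). ANOVA with Dunnett's test.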

Data set [3] addresses T2, Solute carrier family 15 member 1 (Mus musculus, UniProt Q9JIP7).
T2 sequence (Q9JIP7 whole entry): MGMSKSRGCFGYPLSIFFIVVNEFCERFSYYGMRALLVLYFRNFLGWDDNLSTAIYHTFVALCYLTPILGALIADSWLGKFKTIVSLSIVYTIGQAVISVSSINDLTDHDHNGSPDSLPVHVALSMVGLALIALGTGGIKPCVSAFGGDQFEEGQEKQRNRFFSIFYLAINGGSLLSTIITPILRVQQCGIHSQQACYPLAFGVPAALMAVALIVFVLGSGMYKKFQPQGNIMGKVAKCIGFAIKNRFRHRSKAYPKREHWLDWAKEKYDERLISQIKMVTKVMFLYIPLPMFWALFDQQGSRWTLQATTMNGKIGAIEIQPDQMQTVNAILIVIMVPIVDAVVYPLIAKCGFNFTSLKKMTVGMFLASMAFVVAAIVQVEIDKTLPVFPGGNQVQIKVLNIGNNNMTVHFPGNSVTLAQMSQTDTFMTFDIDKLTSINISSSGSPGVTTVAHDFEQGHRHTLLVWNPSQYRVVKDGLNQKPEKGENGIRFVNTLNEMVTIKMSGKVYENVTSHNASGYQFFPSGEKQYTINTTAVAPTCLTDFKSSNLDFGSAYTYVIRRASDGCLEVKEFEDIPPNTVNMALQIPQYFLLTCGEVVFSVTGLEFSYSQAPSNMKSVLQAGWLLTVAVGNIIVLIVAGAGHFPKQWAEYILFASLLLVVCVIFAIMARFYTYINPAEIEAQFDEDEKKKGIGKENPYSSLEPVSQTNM
In words: Drug uptake in Pichia pastoris GS115 expressing mouse recombinant PEPT1 at 5 uM after 30s by dual-channel liquid scintillation counting analysis in presence of TEA relative to control. The note with it: 0.5 min. A digest of the protocol:
as §1

A further data set has as its target T3, PEPT1 (Mus musculus, UniProt Q9JIP7).
T3 sequence (Q9JIP7 whole entry): T2 sequence (Q9JIP7 whole entry)
In words: Drug uptake in Pichia pastoris GS115 expressing mouse recombinant PEPT1 at 5 uM after 30s by dual-channel liquid scintillation counting analysis relative to vector control. The note with it: read-out: FC. A digest of the protocol:
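5.0 µM radiolabelled substrate uptake for 30 s at 24°C in pH 6.5 phosphate buffer by induced transformants. Radioactivity is counted by liquid scintillation and normalised to OD600. Results are compared with pPIC3.5K vector-alone cells. Mean ± SE (n=6).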

Data set [4] concerns the target T2, Solute carrier family 15 member 1. Nature of the data set: Activity at mouse recombinant PEPT1 expressed in Pichia pastoris GS115 assessed as non-saturable rate constant after 30s by dual-channel liquid scintillation counting analysis. The procedure, abridged:
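[3H]GlySar concentration series 0.005-10 mM, 30-s uptake at 24°C in 100 mM potassium phosphate pH 6.5. Cells come from His+Mut+ GS115 transformants induced 20-24 h in methanol medium. Uptake is normalised to OD600. Data are fitted to Michaelis-Menten plus a first-order nonsaturable term (Kd), weighting unity. Parameters are mean ± SE (n=9).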

In data set [5] the target is T1, Solute carrier family 15 member 1. Nature of the data set: Drug uptake in Pichia pastoris GS115 expressing rat recombinant PEPT1 at 5 uM after 30s by dual-channel liquid scintillation counting analysis relative to control. To be noted: 0.5 min. A digest of the protocol: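 Rat PEPT1 and vector-only (pPIC3.5K) GS115 yeast, methanol-induced 20-24 hr. Cells were washed and concentrated tenfold in 100 mM phosphate buffer pH 6.5. [3H]GlySar or [14C]oseltamivir final 5.0 µM, 24°C, 30 sec and 5 min. Nonspecific binding was measured at 0°C and zero time. Uptake is given as pmol/OD600 by scintillation counting. Mean ± SE, n=6.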

For the molecule `[3H]C(C(=O)O)N(C)C(=O)CN` (stereo unspecified), the Drug uptake was found to be 122% in data set [1], 107% in data set [2], 83.7% in data set [3] and 100% in data set [5]. For the same molecule, the uptake ratio at 0.5 min, 5 µM on PEPT1 is 61. In addition, the Kd in data set [4] is 2.21 uL/OD/min.

These data come from ChEMBL document CHEMBL3526053, “Species-dependent uptake of glycylsarcosine but not oseltamivir in Pichia pastoris expressing the rat, mouse, and human intestinal peptide transporter PEPT1” (Drug Metab Dispos, 2012).
